Shown are actives, neighbours in structure and some others; about 4.1% of the full set was active somewhere.
Cl transport mod – KCC2 (human) Cl- transport modulation; Q9H2X9; KCC2 cells, thallium flux FluoZin-2 fluorescence; B-score of Tl+ flux slope (higher = more flux/activation; lower = inhibition) at 10 µM; 190,000 compounds, 2.2% hits;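 active means thallium flux slope and its plate-corrected score both differing from the plate sample mean at a set confidence after two filtering rounds, in either direction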;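 further: slope of fluorescence scaled to starting intensity during 10 to 20 s after thallium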
KCNQ1 inh – blocks the human KCNQ1 potassium channel; 310,000 compounds, 1.3% hits; CHO-K1 KCNQ1, FluxOR thallium flux fluorescence; active compounds read high; B-score at 10 µM;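 active means compounds whose thallium flux B-score, printed positive for inhibition, exceeds three library SD while starting fluorescence stays within three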;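 further: channel opened by potassium depolarization with thallium stimulus after 20 min compound exposure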
KCNK9 inh – blocks the human KCNK9 two-pore domain potassium channel; Q9NPC2; HEK293 KCNK9, FluxOR thallium flux fluorescence; active compounds read low; 310,000 compounds, 1.2% hits; B-score at 10 µM; AID 488922;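 active means ratio B-score over 3 SD below the library mean, with starting fluorescence within 5 SD of its mean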;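 further: negative B-score means less thallium flux so channel inhibition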
KCNQ1 pot – human KCNQ1 channel potentiation or activation. P51787. CHO-K1 KCNQ1, thallium flux FluxOR fluorescence; active compounds read high. B-score at 10 µM. 310,000 compounds, 0.35% hits. AID 2648;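 active means fluorescence ratio B-score, a plate-corrected score, at least three library SD, with initial intensity B-score within 5 SD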
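Assay system: CHO-K1 cells stably expressing KCNQ1. Medium: assay buffer for compound exposure, DMSO matched across wells. Timing: 37 °C overnight plating, 90-min dark dye load, 20-min compound pretreatment. Signal: kinetic FluxOR fluorescence, 10 s baseline plus 110 s post-stimulus.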
hERG protect – compounds protecting human hERG from proarrhythmic drug block | CHO-hERG, FluxOR thallium flux, dofetilide IC70 present | activation (rescue from dofetilide block), less the hit threshold, % at 10 µM | 310,000 compounds, 0.51% hits | AID 1511;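 active means activation above the mean of controls blocked by dofetilide plus 5 SD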;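 further: thallium influx through hERG after potassium depolarization seen as dye fluorescence rise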
KCNK3 inh – human KCNK3 channel inhibition, primary screen | O14649 | CHO-KCNK3 thallium flux, FluxOR fluorescence; active compounds read low | B-score at 10 µM | 340,000 compounds, 0.84% hits;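 active means B-score under library mean minus 4 SD, starting fluorescence ratio at most library mean plus 5 SD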;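 further: more negative B-score means stronger inhibition of thallium flux through KCNK3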
Target sequence (O14649 whole entry, looked up): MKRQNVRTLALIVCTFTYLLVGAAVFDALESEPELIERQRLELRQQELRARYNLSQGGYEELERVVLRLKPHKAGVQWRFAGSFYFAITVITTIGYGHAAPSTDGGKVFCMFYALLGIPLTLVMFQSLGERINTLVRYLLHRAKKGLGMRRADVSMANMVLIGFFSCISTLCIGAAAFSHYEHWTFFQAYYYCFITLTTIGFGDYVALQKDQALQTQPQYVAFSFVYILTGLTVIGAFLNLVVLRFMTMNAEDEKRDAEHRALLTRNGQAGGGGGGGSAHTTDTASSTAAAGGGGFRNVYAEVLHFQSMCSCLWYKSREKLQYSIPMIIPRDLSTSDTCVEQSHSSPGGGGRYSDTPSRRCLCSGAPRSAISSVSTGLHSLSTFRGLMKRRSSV
Numbers without * were called inactive; i = inactive; · = no result given; ! = not confirmed by another sample.

SMILES	Cl transport mod	KCNQ1 inh	KCNK9 inh	KCNQ1 pot	hERG protect	KCNK3 inh
CNC(=O)NCC12CC3CC(CC(C3)C1)C2	1.5	i	i	i	5.1*	i
CC1CCCC(n2c(=S)[nH]c3ccccc3c2=O)C1C (centres undefined)	29*	i	i	41*	0	i
O=C(N/N=C/c1c(O)ccc2ccccc12)c1ccc(Br)o1	·	6*	i	i	-15	i
Cc1cnc(C(=O)N2CCc3c([nH]c4ccccc34)C2c2ccc(F)cc2)cn1 (centres undefined)	·	i	i	i	0	i
O=[N+]([O-])c1ccccc1OCCNCc1ccccc1	·	i	i	i	7.2*	i
O=C(OCC(=O)N(Cc1ccccc1)Cc1ccccc1)c1ccccc1O	·	·	·	·	·	i
COc1ccccc1CC(=O)Nc1cc2oc3ccccc3c2cc1OC	0.97	i	-6.9*	i	-1	i
COc1cc(CNCc2ccc(Br)cc2)cc(OC)c1	·	i	i	i	-3	i
COc1cccc(C(=O)C2CCCN(Cc3cccn3-c3cccnc3)C2)c1 (centres undefined)	0.0078	i	i	i	-14	i
CCOC(=O)c1ccc(Oc2nc(NC(C)(C)C)nc(N(C)C)n2)cc1	·	i	i	27*	-2	i
COc1ccc(C(=O)C2CCCN(Cc3cccn3-c3ccccn3)C2)cc1F (centres undefined)	-0.26	i	i	i	-29	i
Cc1cc(C(=O)COC(=O)/C=C/c2ccco2)c(C)n1C	·	·	·	·	·	i
COc1ccc(NC2(c3ccccc3)OC(=O)c3ccccc32)cc1 (centres undefined)	-0.029	i	i	i	-8	i
COc1ccc(CN(C(=O)c2cc3ccccc3oc2=O)C2CCS(=O)(=O)C2)cc1 (centres undefined)	0.35	i	i	i	-10	i
NC(=O)C[n+]1cccc(CNC(=O)c2ccc(OC(F)F)cc2)c1	0.78	i	i	i	4.6*	i
NNc1ncnc2c1cnn2-c1ccccc1	-0.3	i	i	i	-13	i
CCN(C[C@H]1N[C@@](CC)(C(=O)OC)[C@H]2C(=O)N(Cc3ccccc3)C(=O)[C@@H]12)C(=O)c1ccc(C(C)(C)C)cc1	·	·	·	·	·	i
COc1ccc(S(=O)(=O)NCC(c2ccc(C)cc2)N2CCN(C)CC2)cc1 (centres undefined)	·	i	i	i	-13	i
Cc1cc(C)n(CCOc2ccc(Cl)cc2Cl)n1	·	i	i	i	9.2*	i
Cc1ccc(S(=O)(=O)N2CCCCC2CCNC(=O)C(=O)Nc2ccccc2F)cc1 (centres undefined)	·	i	i	i	-12	i
C1CC(=NN=C2CCSCC2)CCS1	·	·	·	·	·	i
O=C(/C=C/c1cccc(Cl)c1)N1CCC(Cc2ccccc2)CC1	-4	8*	i	i	-9	i
CCCN(CC(=O)Nc1ccc(F)c(F)c1F)C(=O)Cc1ccc(S(=O)(=O)N2CCOCC2)s1	·	·	·	·	·	i
COc1ccc(C(=O)NC(=S)NNC(=O)c2cccc(C)c2)cc1	·	i	i	62*	-5	i
C=C(C)COc1ccc(-c2nc(N)ncc2Oc2ccc(OC)cc2)c(O)c1	1	i	i	i	-13	i
SMILES	Cl transport mod	KCNQ1 inh	KCNK9 inh	KCNQ1 pot	hERG protect	KCNK3 inh
Cc1ccc(C(=O)Cn2c(N3CCOCC3)nc3c2c(=O)n(C)c(=O)n3C)cc1	·	i	i	i	5.0*	i
CN(CC(=O)NCc1ccccc1)CC(=O)Nc1ccc(Cl)c(C(F)(F)F)c1	·	·	·	·	·	-9.4*
O=C(NC1CCCC1)c1cc2nc(-c3ccco3)cc(C(F)(F)F)n2n1	·	i	i	i	-6	i
COc1ccc(C2C(C(=O)Nc3cccc(C)n3)c3ccccc3C(=O)N2C)cc1 (centres undefined)	·	i	i	i	-11	i
COc1ccccc1-n1c(-c2ccccc2)c[n+]2c1CCc1ccccc1-2	0.53	9*!	-7.8*	i	-20	-9.5*!
C1=CC2=NC34CCCCC3CC3=C(CCCC3)N4C2=CC1=NC1CCCCC1 (centres undefined)	·	7*	i	i	-17	i
O=C(NC1c2ccccc2Oc2ccccc21)c1ccc([N+](=O)[O-])cc1	·	·	·	·	·	i
Oc1c(Cl)cc(Cl)cc1/C=N/c1nccs1	0.12	i	i	9*	-6	i
O=[N+]([O-])c1ccc(Nc2ccccc2)c2nonc12	·	i	i	i	-3	i
O=C(CBr)Nc1c2c(nn1-c1ccccc1)CSC2	·	i	i	i	-5	i

Compound activity from PubChem BioAssay.
